Data published in ChEMBL document CHEMBL1135629, “The effect of exchanging various substituents at the 2-position of 2-methoxyestradiol on cytotoxicity in human cancer cell cultures and inhibition of tubulin polymerization” (J Med Chem, 2002).
Each block holds one compound with its values, some of them ahead of it.

Assays:
[1] = biological target: Tubulin (Bos taurus, UniProt Q6B856+Q862L2+Q862F3); experiment: Inhibition of tubulin polymerization measured at 12 uM tubulin concentration.; format: protein assay
Summary of the method: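 Bovine brain tubulin, electrophoretically homogeneous, at 1.2 mg/mL (12 μM), preincubated at 26 °C with varying compound concentrations (up to 40 μM), then chilled on ice before GTP was added. Polymerization at 26 °C followed by turbidity at 350 nm, with extent read at 20 min. IC50 determined graphically from at least two independent assays.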

[2] = species: Homo sapiens; experiment: Cytotoxicity against the cancer cell lines melanoma UACC-62; format: functional
Summary of the method: (§1)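 Human tumor cell line panel (about 55 lines) exposed to compound across 10^-4 to 10^-8 M. GI50 is the concentration giving 50% growth inhibition; values outside the range are set to the range limits.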

[3] = species: Homo sapiens; experiment: Cytotoxicity against the cancer cell lines ovarian OVCAR-3; format: functional; summary of the method: as §1
[4] = species: Homo sapiens; experiment: Cytotoxicity against the cancer cell lines colon HCT116; format: functional; summary of the method: as §1
[5] = species: Homo sapiens; experiment: Cytotoxicity against the cancer cell lines lung HOP-62; format: functional; summary of the method: as §1
[6] = species: Homo sapiens; experiment: Cytotoxicity against the cancer cell lines CNS SF-539; format: functional; summary of the method: as §1
[7] = species: Homo sapiens; experiment: Cytotoxicity against the cancer cell lines prostate DU-145; format: functional; summary of the method: as §1
[8] = species: Homo sapiens; experiment: Cytotoxicity against the cancer cell lines renal SN12C; format: functional; summary of the method: as §1
[9] = species: Homo sapiens; experiment: Cytotoxicity against the cancer cell lines breast MDA-MB-435; format: functional; summary of the method: as §1

SMILES: COc1cc2c(cc1O)CC[C@@H]1[C@@H]2CC[C@]2(C)[C@@H](O)CC[C@@H]12 [2-METHOXYESTRADIOL]
IC50 [1]: 4.7 µM | GI50 [2]: 0.36 µM | GI50 [3]: 0.21 µM | GI50 [4]: 0.47 µM | GI50 [5]: 0.7 µM | GI50 [6]: 0.32 µM | GI50 [7]: 1.8 µM | GI50 [8]: 0.95 µM | GI50 [9]: 0.08 µM

SMILES: CN(C)CC/N=C/c1cc2c(cc1O)CC[C@@H]1[C@@H]2CC[C@]2(C)[C@@H](O)CC[C@@H]12
IC50 [1]: > 40 µM | GI50 [2]: 17 µM | GI50 [3]: 21 µM | GI50 [4]: 15 µM | GI50 [5]: 19 µM | GI50 [6]: 22 µM | GI50 [7]: 22 µM | GI50 [8]: 22 µM | GI50 [9]: 19 µM

SMILES: COc1cc(/C=C/c2cc3c(cc2O)CC[C@@H]2[C@@H]3CC[C@]3(C)[C@@H](O)CC[C@@H]23)cc(OC)c1OC
IC50 [1]: > 40 µM | GI50 [2]: 2.7 µM | GI50 [3]: 3.2 µM | GI50 [4]: 3.2 µM | GI50 [5]: 3.6 µM | GI50 [6]: 2 µM | GI50 [7]: 2.8 µM | GI50 [8]: 2.4 µM | GI50 [9]: 4.4 µM

SMILES: C[C@]12CC[C@@H]3c4cc(C#Cc5ccccc5)c(O)cc4CC[C@H]3[C@@H]1CC[C@@H]2O
IC50 [1]: > 40 µM | GI50 [2]: 12 µM | GI50 [3]: 14 µM | GI50 [4]: 14 µM | GI50 [5]: 14 µM | GI50 [6]: 16 µM | GI50 [7]: 16 µM | GI50 [8]: 11 µM | GI50 [9]: 16 µM

SMILES: C[C@]12CC[C@@H]3c4cc(OCCO)c(O)cc4CC[C@H]3[C@@H]1CC[C@@H]2O
IC50 [1]: 9.6 µM | GI50 [2]: 13 µM | GI50 [3]: 8.7 µM | GI50 [4]: 15 µM | GI50 [5]: 18 µM | GI50 [6]: 11 µM | GI50 [7]: 16 µM | GI50 [8]: 19 µM | GI50 [9]: 16 µM

SMILES: C[C@]12CC[C@@H]3c4cc(/C=N/CCO)c(O)cc4CC[C@H]3[C@@H]1CC[C@@H]2O
IC50 [1]: > 40 µM | GI50 [2]: 16 µM | GI50 [3]: 19 µM | GI50 [4]: 11 µM | GI50 [5]: 23 µM | GI50 [6]: 13 µM | GI50 [7]: 20 µM | GI50 [8]: 18 µM | GI50 [9]: 17 µM

Further lines, with some results ahead:

IC50 [1]: > 40 µM
SMILES: C[C@]12CC[C@@H]3c4cc(C#N)c(O)cc4CC[C@H]3[C@@H]1CC[C@@H]2O
GI50 [2]: 6.1 µM | GI50 [3]: > 100 µM | GI50 [4]: > 100 µM | GI50 [5]: 56 µM | GI50 [6]: > 100 µM | GI50 [7]: 34 µM | GI50 [8]: 48 µM | GI50 [9]: > 100 µM

IC50 [1]: 13 µM
SMILES: C#Cc1cc2c(cc1O)CC[C@@H]1[C@@H]2CC[C@]2(C)[C@@H](O)CC[C@@H]12
GI50 [2]: 4.8 µM | GI50 [3]: 3.8 µM | GI50 [4]: 3.9 µM | GI50 [5]: 6.2 µM | GI50 [6]: 2.3 µM | GI50 [7]: 10 µM | GI50 [8]: 6.4 µM | GI50 [9]: 2.2 µM

IC50 [1]: 4.9 µM
SMILES: CC#Cc1cc2c(cc1O)CC[C@@H]1[C@@H]2CC[C@]2(C)[C@@H](O)CC[C@@H]12
GI50 [2]: 0.5 µM | GI50 [3]: 0.34 µM | GI50 [4]: 0.48 µM | GI50 [5]: 1.7 µM | GI50 [6]: 0.95 µM | GI50 [7]: 3.6 µM | GI50 [8]: 6.9 µM | GI50 [9]: 0.13 µM

IC50 [1]: 6.3 µM
SMILES: C[C@]12CC[C@@H]3c4cc(/C=C/CO)c(O)cc4CC[C@H]3[C@@H]1CC[C@@H]2O
GI50 [2]: 0.47 µM | GI50 [3]: 5.3 µM | GI50 [4]: 0.47 µM | GI50 [5]: 5.5 µM | GI50 [6]: 0.25 µM | GI50 [7]: 0.9 µM | GI50 [8]: 6.2 µM | GI50 [9]: 0.052 µM
